Laboratory results reported in ChEMBL document CHEMBL4118202, “Chiral analogues of (+)-cyclazosin as potent α1B-adrenoceptor selective antagonist” (Bioorg Med Chem, 2018).

Tests used:
[1] = molecular target: T1, Alpha-1B adrenergic receptor (Rattus norvegicus) (UniProt P15823); experiment: Antagonist activity at alpha1B adrenergic receptor in Wistar rat spleen assessed as inhibition of phenylephrine-induced contraction incubated for 30 mins in presence of beta-adrenoceptor blocker propranolol hydrochloride; assay type: functional
T1 sequence (whole entry): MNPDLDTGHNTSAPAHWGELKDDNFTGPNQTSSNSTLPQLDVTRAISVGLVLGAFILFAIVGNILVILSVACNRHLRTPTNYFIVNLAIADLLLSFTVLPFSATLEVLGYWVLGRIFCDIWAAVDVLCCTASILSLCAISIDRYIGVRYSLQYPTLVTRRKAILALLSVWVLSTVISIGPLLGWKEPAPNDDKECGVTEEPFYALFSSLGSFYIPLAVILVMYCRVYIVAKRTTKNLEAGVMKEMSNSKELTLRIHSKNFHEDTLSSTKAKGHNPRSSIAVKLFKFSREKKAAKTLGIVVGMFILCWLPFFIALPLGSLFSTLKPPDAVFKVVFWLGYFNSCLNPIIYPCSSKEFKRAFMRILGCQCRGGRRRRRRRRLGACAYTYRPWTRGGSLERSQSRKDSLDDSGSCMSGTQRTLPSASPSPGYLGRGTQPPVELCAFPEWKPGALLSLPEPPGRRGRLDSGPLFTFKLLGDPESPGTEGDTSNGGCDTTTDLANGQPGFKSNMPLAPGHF
Summary of the method: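 Spleen bisected longitudinally into strips in Krebs with propranolol 4 μM, held at 1 g and equilibrated 2 h. Two isometric cumulative phenylephrine curves, each followed by 30 min washing. Third curve after 30 min vehicle or antagonist. Potency as pA2 (Schild) or pKB at one concentration (van Rossum). Responses as % of control maximum; n ≥ 4.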

Rattus norvegicus [2] = species on record: Rattus norvegicus; experiment: Selectivity ratio of compound effect for antagonism of alpha1B adrenergic receptor in Wistar rat spleen to compound effect for antagonism of alpha1A adrenergic receptor in Wistar rat prostatic rat vas deferens
Summary of the method: (§1)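 Ratio taken as the antilog of the difference between rat tissue pA2 or pKB values for the two subtypes (vas deferens α1A, spleen α1B, aorta α1D organ-bath antagonism).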

Rattus norvegicus [3] = species on record: Rattus norvegicus; experiment: Selectivity ratio of compound effect for antagonism of alpha1B adrenergic receptor in Wistar rat spleen to compound effect for antagonism of alpha1D adrenergic receptor in Wistar rat thoracic aorta; summary of the method: as §1
Rattus norvegicus [4] = species on record: Rattus norvegicus; experiment: Selectivity ratio of compound effect for antagonism of alpha1D adrenergic receptor in Wistar rat thoracic aorta to compound effect for antagonism of alpha1A adrenergic receptor in Wistar rat prostatic rat vas deferens; summary of the method: as §1
[5] = molecular target: T2, Alpha-1A adrenergic receptor (Homo sapiens, UniProt P35348); experiment: Displacement of [3H]prazosin from human alpha1A adrenergic receptor expressed in CHO cell membranes after 30 mins by rapid filtration method
T2 sequence (P35348 whole entry): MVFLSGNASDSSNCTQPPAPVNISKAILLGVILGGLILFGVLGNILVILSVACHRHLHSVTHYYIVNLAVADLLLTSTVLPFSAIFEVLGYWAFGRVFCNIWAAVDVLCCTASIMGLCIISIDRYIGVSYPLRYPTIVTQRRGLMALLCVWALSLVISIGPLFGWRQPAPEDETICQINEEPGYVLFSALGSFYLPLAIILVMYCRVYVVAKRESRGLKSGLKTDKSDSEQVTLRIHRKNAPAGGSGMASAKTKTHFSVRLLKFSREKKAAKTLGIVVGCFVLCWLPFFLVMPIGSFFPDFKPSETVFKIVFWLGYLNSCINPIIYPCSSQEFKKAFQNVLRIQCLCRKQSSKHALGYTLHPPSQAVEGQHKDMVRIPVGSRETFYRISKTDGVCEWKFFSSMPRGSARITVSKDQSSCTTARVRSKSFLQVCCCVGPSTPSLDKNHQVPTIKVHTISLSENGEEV
Summary of the method: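 Membranes (30 μg protein) from CHO cells stably transfected with the human α1a, α1b or α1d receptor. Incubated 30 min at 25 °C in 50 mM Tris-HCl pH 7.4 with 0.1–0.4 nM [3H]prazosin and competitor 1 pM–10 μM. Nonspecific binding defined by 10 μM phentolamine. Stopped by rapid filtration through PEI-treated filters. IC50 converted to Ki by Cheng-Prusoff; pKi from 2–3 experiments in triplicate.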

Homo sapiens [6] = species on record: Homo sapiens; experiment: Selectivity ratio of compound effect for displacement of [3H]prazosin from human alpha1B adrenergic receptor expressed in CHO cell membranes to compound effect for displacement of [3H]prazosin from human alpha1A adrenergic receptor expressed in CHO cell membranes
Summary of the method: (§2)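 Ratio taken as the antilog of the difference between pKi values from [3H]prazosin displacement at human α1 subtypes expressed in CHO membranes.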

Homo sapiens [7] = species on record: Homo sapiens; experiment: Selectivity ratio of compound effect for displacement of [3H]prazosin from human alpha1B adrenergic receptor expressed in CHO cell membranes to compound effect for displacement of [3H]prazosin from human alpha1D adrenergic receptor expressed in CHO cell membranes; summary of the method: as §2
Homo sapiens [8] = species on record: Homo sapiens; experiment: Selectivity ratio of compound effect for displacement of [3H]prazosin from human alpha1D adrenergic receptor expressed in CHO cell membranes to compound effect for displacement of [3H]prazosin from human alpha1A adrenergic receptor expressed in CHO cell membranes; summary of the method: as §2
[9] = molecular target: T3, Alpha-1A adrenergic receptor (Rattus norvegicus, UniProt P43140); experiment: Antagonist activity at alpha1A adrenergic receptor in Wistar rat prostatic rat vas deferens assessed as inhibition of noradrenaline-induced contraction preincubated for 30 mins followed by noradrenaline addition measured after 45 mins in presence of cocaine hydrochloride; assay type: functional; conditions: read-out: pA2 (converted)
T3 sequence (P43140 whole entry): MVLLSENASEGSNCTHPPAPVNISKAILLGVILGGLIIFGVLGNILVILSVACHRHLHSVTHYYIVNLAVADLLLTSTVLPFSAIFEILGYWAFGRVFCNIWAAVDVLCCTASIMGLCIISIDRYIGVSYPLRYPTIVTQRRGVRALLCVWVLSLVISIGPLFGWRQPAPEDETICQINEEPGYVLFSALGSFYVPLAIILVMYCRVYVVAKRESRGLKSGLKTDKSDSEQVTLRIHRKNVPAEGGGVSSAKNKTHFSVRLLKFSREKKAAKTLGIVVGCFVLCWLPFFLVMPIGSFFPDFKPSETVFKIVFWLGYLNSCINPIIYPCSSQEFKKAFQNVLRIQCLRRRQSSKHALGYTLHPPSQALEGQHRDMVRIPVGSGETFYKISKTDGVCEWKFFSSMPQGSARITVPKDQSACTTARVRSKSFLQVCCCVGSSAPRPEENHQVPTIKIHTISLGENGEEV
Summary of the method: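 Prostatic rat vas deferens, 2 cm portions, held at 0.35 g in Tyrode (pH 7.4, 37 °C, 95% O2/5% CO2). Cocaine 10 μM added 20 min before the agonist. Tissue equilibrated 45 min and primed twice with 10 μM noradrenaline. Isotonic cumulative noradrenaline curves were run before and after 30 min antagonist. pA2 came from Schild plots (≥3 concentrations); otherwise pKB (van Rossum). n ≥ 4.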

| pKb [1] | Selectivity ratio (Rattus norvegicus [2]) | Selectivity ratio (Rattus norvegicus [3]) | Selectivity ratio (Rattus norvegicus [4]) | Ki [5] | Kb [9] | Compound | Selectivity ratio (Homo sapiens [6]) | Selectivity ratio (Homo sapiens [7]) | Selectivity ratio (Homo sapiens [8]) |
| --- | --- | --- | --- | --- | --- | --- | --- | --- | --- |
| 7.99 | 9 | 15 | 0.6 | 5.75 nM |  | CCCCCC(=O)N1CCN(c2nc(N)c3cc(OC)c(OC)cc3n2)[C@@H]2CCCC[C@@H]21 | 6 | 4 | 2 |
|  | 9 | 0.3 | 31 | 0.501 nM | 16.2 nM | COc1cc2nc(N3CCN(C(=O)OCc4ccccc4)[C@@H]4CCCC[C@@H]43)nc(N)c2cc1OC | 3 | 0.2 | 13 |
|  | 1000 | 562 | 2 | 224 nM | 3020 nM | COc1cc2nc(N3CCN(C(C)=O)[C@H]4CCCC[C@H]43)nc(N)c2cc1OC | 25 | 12 | 2 |
| 8.77 | 457 | 141 | 3 | 5.5 nM | 776 nM | COc1cc2nc(N3CCN(C(=O)OCc4ccccc4)[C@H]4CCCC[C@H]43)nc(N)c2cc1OC | 14 | 11 | 1 |
| 8.61 | 81 | 32 | 3 |  | 200 nM | COc1cc2nc(N3CCN(C(=O)C4COc5ccccc5O4)[C@H]4CCCC[C@H]43)nc(N)c2cc1OC (single isomer, unassigned; (-)) [CYCLODOXAZOSIN] |  |  |  |
| 7.86 | 93 | 44 | 2 | 22.4 nM |  | CCCN(CCC)c1nc(N2CCN(C(=O)c3ccco3)[C@H]3CCCC[C@H]32)nc2cc(OC)c(OC)cc12 | 74 | 17 | 4 |
| 7.17 | 1 | 1 | 1 | 1.86 nM |  | CCCN(CCC)c1nc(N2CCN(C(=O)c3ccco3)[C@@H]3CCCC[C@@H]32)nc2cc(OC)c(OC)cc12 | 15 | 0.5 | 29 |
| 8.05 | 30 | 15 | 2 | 17 nM |  | COc1cc2nc(N3CCN(C(=O)Cc4ccc5ccccc5c4)[C@H]4CCCC[C@H]43)nc(N)c2cc1OC | 14 | 2 | 8 |
| 8.26 | 12 | 26 | 0.5 | 6.61 nM |  | COc1cc2nc(N3CCN(C(=O)C(C)(C)C)[C@H]4CCCC[C@H]43)nc(N)c2cc1OC | 9 | 8 | 1 |
|  | 72 | 4 | 20 | 9.12 nM | 44.7 nM | COc1cc2nc(N3CCN(C(C)=O)[C@@H]4CCCC[C@@H]43)nc(N)c2cc1OC | 12 | 0.2 | 60 |
|  | 0.8 | 0.3 | 3 | 0.871 nM | 151 nM | COc1cc2nc(N3CCN(C(=O)COc4c(OC)cccc4C(C)C)[C@H]4CCCC[C@H]43)nc(N)c2cc1OC | 6 | 3 | 2 |
